Source: ChEMBL document CHEMBL1944511, “Bakuchiol derivatives as novel and potent cytotoxic agents: a report” (Eur J Med Chem, 2012)

Experiments:
MCF7 [1] = assay: Growth inhibition of human MCF7 cells at 50 uM after 48 hrs by sulpharhodamine B assay; type: functional; conditions: MCF7, 48 h, read-out: GI
Procedure, shortened: (§1)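 This is the SRB protein-stain assay on adherent cells in RPMI-1640/MEM with 10% FCS. Each compound in DMSO (vehicle <0.2%) was applied at a single fixed concentration for 48 h. Cells were fixed with TCA and stained with SRB, and the dye was solubilised in Tris and read at 570/620 nm. Percent growth inhibition is relative to vehicle-treated controls, reported as mean ± SD of three experiments run in triplicate.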

A549 [2] = assay: Growth inhibition of human A549 cells at 50 uM after 48 hrs by sulpharhodamine B assay; type: functional; conditions: A549, 48 h, read-out: GI; procedure, shortened: as §1
PC-3 [3] = assay: Growth inhibition of human PC3 cells at 50 uM after 48 hrs by sulpharhodamine B assay; type: functional; conditions: PC-3, 48 h, read-out: GI
Procedure, shortened: (§2)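 Cells grown in RPMI-1640/MEM with 10% FCS, penicillin/streptomycin, 37 °C, 5% CO2. Seeded in 96-well plates, allowed to adhere overnight, then exposed 48 h to analogs in DMSO (vehicle <0.2% in controls). TCA-fixed, stained with 0.4% SRB in 1% acetic acid, dye solubilized in 10 mM Tris base, OD 570 nm (ref 620 nm). Mean ± SD of three experiments run in triplicate.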

OVCAR-5 [4] = assay: Growth inhibition of human OVCAR5 cells at 50 uM after 48 hrs by sulpharhodamine B assay; type: functional; conditions: OVCAR-5, 48 h, read-out: GI; procedure, shortened: as §1
THP-1 [5] = assay: Growth inhibition of human THP1 cells at 50 uM after 48 hrs by sulpharhodamine B assay; type: functional; conditions: THP-1, 48 h, read-out: GI; procedure, shortened: as §2
A549 [6] = assay: Growth inhibition of human A549 cells at 20 uM after 48 hrs by sulpharhodamine B assay; type: functional; conditions: A549, 48 h, read-out: GI; procedure, shortened: as §1
IMR-32 [7] = assay: Growth inhibition of human IMR32 cells at 20 uM after 48 hrs by sulpharhodamine B assay; type: functional; conditions: IMR-32, 48 h, read-out: GI; procedure, shortened: as §1
THP-1 [8] = assay: Growth inhibition of human THP1 cells at 20 uM after 48 hrs by sulpharhodamine B assay; type: functional; conditions: THP-1, 48 h, read-out: GI; procedure, shortened: as §2
A549 [9] = assay: Growth inhibition of human A549 cells at 30 uM after 48 hrs by sulpharhodamine B assay; type: functional; conditions: A549, 48 h, read-out: GI; procedure, shortened: as §1
OVCAR-5 [10] = assay: Growth inhibition of human OVCAR5 cells at 30 uM after 48 hrs by sulpharhodamine B assay; type: functional; conditions: OVCAR-5, 48 h, read-out: GI; procedure, shortened: as §1
IMR-32 [11] = assay: Growth inhibition of human IMR32 cells at 30 uM after 48 hrs by sulpharhodamine B assay; type: functional; conditions: IMR-32, 48 h, read-out: GI; procedure, shortened: as §1
MCF7 [12] = assay: Growth inhibition of human MCF7 cells at 10 uM after 48 hrs by sulpharhodamine B assay; type: functional; conditions: MCF7, 48 h, read-out: GI; procedure, shortened: as §1
MCF7 [13] = assay: Growth inhibition of human MCF7 cells at 5 uM after 48 hrs by sulpharhodamine B assay; type: functional; conditions: MCF7, 48 h, read-out: GI; procedure, shortened: as §1
HEp-2 [14] = assay: Growth inhibition of human Hep2 cells at 30 uM after 48 hrs by sulpharhodamine B assay; type: functional; conditions: HEp-2, 48 h, read-out: GI; procedure, shortened: as §1
HEp-2 [15] = assay: Growth inhibition of human Hep2 cells at 20 uM after 48 hrs by sulpharhodamine B assay; type: functional; conditions: HEp-2, 48 h, read-out: GI; procedure, shortened: as §1
HEp-2 [16] = assay: Growth inhibition of human Hep2 cells at 10 uM after 48 hrs by sulpharhodamine B assay; type: functional; conditions: HEp-2, 48 h, read-out: GI; procedure, shortened: as §1
A549 [17] = assay: Growth inhibition of human A549 cells at 10 uM after 48 hrs by sulpharhodamine B assay; type: functional; conditions: A549, 48 h, read-out: GI; procedure, shortened: as §1
A549 [18] = assay: Growth inhibition of human A549 cells at 5 uM after 48 hrs by sulpharhodamine B assay; type: functional; conditions: A549, 48 h, read-out: GI; procedure, shortened: as §1
DU-145 [19] = assay: Growth inhibition of human DU145 cells at 20 uM after 48 hrs by sulpharhodamine B assay; type: functional; conditions: DU-145, 48 h, read-out: GI; procedure, shortened: as §1
DU-145 [20] = assay: Growth inhibition of human DU145 cells at 10 uM after 48 hrs by sulpharhodamine B assay; type: functional; conditions: DU-145, 48 h, read-out: GI; procedure, shortened: as §1
THP-1 [21] = assay: Growth inhibition of human THP1 cells at 10 uM after 48 hrs by sulpharhodamine B assay; type: functional; conditions: THP-1, 48 h, read-out: GI; procedure, shortened: as §2
THP-1 [22] = assay: Growth inhibition of human THP1 cells at 5 uM after 48 hrs by sulpharhodamine B assay; type: functional; conditions: THP-1, 48 h, read-out: GI; procedure, shortened: as §2
PC-3 [23] = assay: Growth inhibition of human PC3 cells at 10 uM after 48 hrs by sulpharhodamine B assay; type: functional; conditions: PC-3, 48 h, read-out: GI; procedure, shortened: as §1
PC-3 [24] = assay: Growth inhibition of human PC3 cells at 5 uM after 48 hrs by sulpharhodamine B assay; type: functional; conditions: PC-3, 48 h, read-out: GI; procedure, shortened: as §2
IMR-32 [25] = assay: Growth inhibition of human IMR32 cells at 10 uM after 48 hrs by sulpharhodamine B assay; type: functional; conditions: IMR-32, 48 h, read-out: GI; procedure, shortened: as §1
IMR-32 [26] = assay: Growth inhibition of human IMR32 cells at 5 uM after 48 hrs by sulpharhodamine B assay; type: functional; conditions: IMR-32, 48 h, read-out: GI; procedure, shortened: as §1
HCT-15 [27] = assay: Growth inhibition of human HCT15 cells at 20 uM after 48 hrs by sulpharhodamine B assay; type: functional; conditions: HCT-15, 48 h, read-out: GI; procedure, shortened: as §1
HCT-15 [28] = assay: Growth inhibition of human HCT15 cells at 10 uM after 48 hrs by sulpharhodamine B assay; type: functional; conditions: HCT-15, 48 h, read-out: GI; procedure, shortened: as §1
HCT-15 [29] = assay: Growth inhibition of human HCT15 cells at 5 uM after 48 hrs by sulpharhodamine B assay; type: functional; conditions: HCT-15, 48 h, read-out: GI; procedure, shortened: as §1
DU-145 [30] = assay: Cytotoxicity against human DU145 cells after 48 hrs by sulpharhodamine B assay; type: functional, cell-based; conditions: DU-145, 48 h
Procedure, shortened: (§3)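 Cells were grown in RPMI-1640/MEM with 10% FCS and penicillin/streptomycin at 37 °C under 5% CO2, then seeded and left to adhere overnight. Analogs in DMSO (vehicle <0.2%) were added at several concentrations for 48 h. Cells were fixed with cold 50% TCA, stained with 0.4% SRB in 1% acetic acid, solubilised in 10 mM Tris, and read at OD 570/620 nm. IC50 came from non-linear regression.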

PC-3 [31] = assay: Cytotoxicity against human PC3 cells after 48 hrs by sulpharhodamine B assay; type: functional, cell-based; conditions: PC-3, 48 h; procedure, shortened: as §3
A549 [32] = assay: Cytotoxicity against human A549 cells after 48 hrs by sulpharhodamine B assay; type: functional, cell-based; conditions: A549, 48 h; procedure, shortened: as §3
HCT-15 [33] = assay: Cytotoxicity against human HCT15 cells after 48 hrs by sulpharhodamine B assay; type: functional, cell-based; conditions: HCT-15, 48 h; procedure, shortened: as §3
HL-60 [34] = assay: Cytotoxicity against human HL60 cells after 48 hrs by MTT assay; type: functional, cell-based; conditions: for IC50: HL-60, 48 h
Procedure, shortened: (§4)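 Exponentially growing HL-60 cells (1.5×10^4 per well) in 96-well plates were exposed to a range of compound concentrations in DMSO, with vehicle-only controls. MTT (2.5 mg/mL stock) was added for 3–4 h at 37 °C, and formazan was dissolved in DMSO and read at OD 570/620 nm. […] Data are mean ± SD of n = 6 wells from two experiments.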

HL-60 [35] = assay: Cytotoxicity against human HL60 cells by MTT assay; type: functional, cell-based; conditions: TDE = time-dependent effect; procedure, shortened: as §4
HL-60 [36] = assay: Induction of apoptosis in human HL60 cells assessed as increase in […] sub-G0 fraction at 20 uM by propidium iodide staining-based flow cytometric analysis (reference value: 6%); type: functional
HL-60 [37] = assay: Induction of apoptosis in human HL60 cells assessed as increase in […] sub-G0 fraction at 30 uM by propidium iodide staining-based flow cytometric analysis (reference value: 6%); type: functional
HL-60 [38] = assay: Induction of apoptosis in human HL60 cells assessed as loss of mitochondrial membrane potential at 5 uM after 24 hrs by rodamine-123 staining-based flow cytometric analysis (reference value: 6%); type: functional
MCF7 [39] = assay: Growth inhibition of human MCF7 cells at 20 uM after 48 hrs by sulpharhodamine B assay; type: functional; conditions: MCF7, 48 h, read-out: GI; procedure, shortened: as §1

Compound	inhibition of growth at 50 µM (MCF7 [1])	inhibition of growth at 50 µM (A549 [2])	inhibition of growth at 50 µM (PC-3 [3])	inhibition of growth at 50 µM (OVCAR-5 [4])	inhibition of growth at 50 µM (THP-1 [5])	inhibition of growth at 20 µM (A549 [6])	inhibition of growth at 20 µM (IMR-32 [7])	inhibition of growth at 20 µM (THP-1 [8])	inhibition of growth at 30 µM (A549 [9])	inhibition of growth at 30 µM (OVCAR-5 [10])	inhibition of growth at 30 µM (IMR-32 [11])	inhibition of growth at 10 µM (MCF7 [12])	inhibition of growth at 5 µM (MCF7 [13])	inhibition of growth at 30 µM (HEp-2 [14])	inhibition of growth at 20 µM (HEp-2 [15])	inhibition of growth at 10 µM (HEp-2 [16])	inhibition of growth at 10 µM (A549 [17])	inhibition of growth at 5 µM (A549 [18])	inhibition of growth at 20 µM (DU-145 [19])	inhibition of growth at 10 µM (DU-145 [20])	also measured
COc1ccc(/C=C/[C@](C)(/C=C/c2ccc(O)cc2)CCC=C(C)C)cc1	77%	70%	93%	67%	86%	69%	40%	78%	55%	50%	51%	37%	24%	45%	58%	46%	47%	24%	73%	57%	inhibition of growth at 10 µM (THP-1 [21]): 62%; inhibition of growth at 5 µM (THP-1 [22]): 53%; inhibition of growth at 10 µM (PC-3 [23]): 41%; inhibition of growth at 5 µM (PC-3 [24]): 23%; inhibition of growth at 10 µM (IMR-32 [25]): 32%; inhibition of growth at 5 µM (IMR-32 [26]): 13%; inhibition of growth at 20 µM (HCT-15 [27]): 61%; inhibition of growth at 10 µM (HCT-15 [28]): 50%; inhibition of growth at 5 µM (HCT-15 [29]): 28%; IC50 (DU-145 [30]): 11 µM; IC50 (PC-3 [31]): 15 µM; IC50 (A549 [32]): 12 µM; IC50 (HCT-15 [33]): 13 µM; Activity (HL-60 [34]): Dose-dependent effect; IC50 (HL-60 [34]): 2 µM; Activity (HL-60 [35]): tde; Activity (HL-60 [36]): 54%; Activity (HL-60 [37]): 66%; Activity (HL-60 [38]): 20.6%; inhibition of growth at 20 µM (MCF7 [39]): 50%
CC1C(C(C)(C)O)CCC1(C)/C=C/c1ccc(O)cc1 (stereo not given)	79%	76%	86%	75%	93%	53%	62%	76%	61%	55%	57%	32%	27%	53%	50%	34%	40%	32%	54%	50%	inhibition of growth at 10 µM (THP-1 [21]): 65%; inhibition of growth at 5 µM (THP-1 [22]): 54%; inhibition of growth at 10 µM (PC-3 [23]): 35%; inhibition of growth at 5 µM (PC-3 [24]): 24%; inhibition of growth at 10 µM (IMR-32 [25]): 50%; inhibition of growth at 5 µM (IMR-32 [26]): 46%; inhibition of growth at 20 µM (HCT-15 [27]): 63%; inhibition of growth at 10 µM (HCT-15 [28]): 55%; inhibition of growth at 5 µM (HCT-15 [29]): 29%; IC50 (DU-145 [30]): 14 µM; IC50 (PC-3 [31]): 19 µM; IC50 (A549 [32]): 17 µM; IC50 (HCT-15 [33]): 13 µM; Activity (HL-60 [34]): Dose-dependent effect; IC50 (HL-60 [34]): 1.8 µM; Activity (HL-60 [35]): tde; Activity (HL-60 [36]): 48%; Activity (HL-60 [37]): 68%; Activity (HL-60 [38]): 17.9%; inhibition of growth at 20 µM (MCF7 [39]): 50%
